ChEMBL document CHEMBL4024779, “Novel Terminal Bipheny-Based Diapophytoene Desaturases (CrtN) Inhibitors as Anti-MRSA/VISR/LRSA Agents with Reduced hERG Activity” (J Med Chem, 2018)
Active and inactive are the calls of the source. No cut-off for these calls is given here.

What was measured:
Staphylococcus aureus [1] = assay: In vivo anti-virulence activity against Staphylococcus aureus Newman infected in BALB/c mouse model assessed as reduction in bacterial load in kidney at 0.4 mg bid for 3.5 days administered orally 6 hrs post infection by serial dilution method relative to control; assay type: functional; parameters: scale not given: the % may be the effect or the level left
In short: (§1)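 Mice got 3.1 × 10^7 CFU S. aureus Newman by retro-orbital injection. Oral compound was given b.i.d. for 3.5 d, starting 6 h after infection. […] Log10 CFU was counted per kidney and per heart.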

[2] = AUC (0 to infinity) in Sprague-Dawley rat at 5 mg/kg, iv administered as single dose by LC-MS/MS analysis; assay type: ADME, organism-based; parameters: dose 5 mg/kg, time infinity, route intravenous; details: in vivo
[3] = Half life in mouse at 10 mg/kg, po administered as single dose by LC-MS/MS analysis; assay type: ADME, organism-based; details: in vivo
Staphylococcus aureus [4] = assay: In vivo anti-virulence activity against methicillin-resistant Staphylococcus aureus NF65Y infected in BALB/c mouse model assessed as reduction in bacterial load in kidney at 0.1 mg bid for 3.5 days administered intraperitoneally 6 hrs post infection by serial dilution method relative to vancomycin; assay type: functional, organism-based
In short: (§2)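 Mice infected retro-orbitally with S. aureus NF65Y (3.5 × 10^8 CFU) or XN108 (2.1 × 10^8 CFU). Test compound given i.p. b.i.d. starting 6 h post-infection. […] Log10 CFU per kidney and heart counted. Two-tailed Mann−Whitney test.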

[5] = Tmax in Sprague-Dawley rat at 5 mg/kg, iv administered as single dose by LC-MS/MS analysis; assay type: ADME, organism-based; details: in vivo
[6] = target: T1, 4,4'-diapophytoene desaturase (4,4'-diaponeurosporene-forming) (Staphylococcus aureus (strain MW2)) (UniProt Q8NUQ6); details: Staphylococcus aureus subsp. aureus MW2; USA400; 1 uM
T1 sequence (whole entry): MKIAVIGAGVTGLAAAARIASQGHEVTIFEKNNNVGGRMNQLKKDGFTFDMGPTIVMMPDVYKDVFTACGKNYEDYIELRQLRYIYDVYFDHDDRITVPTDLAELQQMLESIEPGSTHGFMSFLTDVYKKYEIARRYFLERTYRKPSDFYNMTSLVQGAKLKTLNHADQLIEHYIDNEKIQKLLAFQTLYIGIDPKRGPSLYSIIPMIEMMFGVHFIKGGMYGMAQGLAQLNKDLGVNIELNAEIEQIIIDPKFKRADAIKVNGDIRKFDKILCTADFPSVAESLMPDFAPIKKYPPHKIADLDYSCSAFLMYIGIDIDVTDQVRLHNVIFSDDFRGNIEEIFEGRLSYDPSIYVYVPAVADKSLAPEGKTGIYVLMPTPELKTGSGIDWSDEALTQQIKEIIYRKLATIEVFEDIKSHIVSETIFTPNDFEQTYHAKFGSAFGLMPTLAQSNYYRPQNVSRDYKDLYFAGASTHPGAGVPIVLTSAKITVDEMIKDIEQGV

[7] = Oral bioavailability in Sprague-Dawley rat at 10 mg/kg administered as single dose by LC-MS/MS analysis; assay type: ADME, organism-based; details: in vivo
[8] = Inhibition of CrtN in methicillin-resistant Staphylococcus aureus NRS108 assessed as reduction in staphyloxanthin levels after 48 hrs by spectrophotometric method-based pigment inhibition assay
Cytochrome P450 3A4 = Cytochrome P450 3A4 (Homo sapiens, UniProt P08684); assay: Inhibition of CYP3A4 in human liver microsomes using midazolam as substrate upto 10 uM after 5 mins in presence of NADPH by LC-MS/MS analysis; assay type: ADME
Staphylococcus aureus [9] = assay: In vivo anti-virulence activity against methicillin-resistant Staphylococcus aureus LRSA56 infected in BALB/c mouse model assessed as reduction in bacterial load in heart at 0.1 mg bid for 3.5 days administered intraperitoneally 6 hrs post infection by serial dilution method relative to linezolid; assay type: functional; parameters: scale not given: the % may be the effect or the level left
In short: (§3)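 Mice were infected by retro-orbital injection with LRSA56 (5.0 × 10^7 CFU) or LRSA202 (7.0 × 10^7 CFU). Compound was given intraperitoneally 6 h after infection. […] Log10 CFU was counted in kidneys and hearts, with groups compared by two-tailed Mann-Whitney test.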

[10] = Clearance in mouse at 2 mg/kg, iv administered as single dose by LC-MS/MS analysis; assay type: ADME, organism-based; details: in vivo
Cytochrome P450 2C19 = Cytochrome P450 2C19 (Homo sapiens, UniProt P33261); assay: Inhibition of CYP2C19 in human liver microsomes using mephenytoin as substrate upto 10 uM after 45 mins in presence of NADPH by LC-MS/MS analysis; assay type: ADME
[11] = Oral bioavailability in mouse at 10 mg/kg administered as single dose by LC-MS/MS analysis; assay type: ADME, organism-based; details: in vivo
[12] = Half life in Sprague-Dawley rat at 10 mg/kg, ip administered as single dose by LC-MS/MS analysis; assay type: ADME, organism-based; details: in vivo
Staphylococcus aureus [13] = assay: In vivo anti-virulence activity against methicillin-resistant Staphylococcus aureus XN108 infected in BALB/c mouse model assessed as reduction in bacterial load in heart at 0.1 mg bid for 3.5 days administered intraperitoneally 6 hrs post infection by serial dilution method relative to vancomycin; assay type: functional, organism-based; in short: as §2
Staphylococcus aureus [14] = assay: In vivo anti-virulence activity against methicillin-resistant Staphylococcus aureus LRSA56 infected in BALB/c mouse model assessed as reduction in bacterial load in heart at 0.1 mg bid for 3.5 days administered intraperitoneally 6 hrs post infection by serial dilution method relative to control; assay type: functional; parameters: scale not given: the % may be the effect or the level left; in short: as §3
Staphylococcus aureus [15] = assay: In vivo anti-virulence activity against Staphylococcus aureus Newman in mouse lethal infection model assessed as host survival rate at 0.1 mg bid for 3.5 days administered intraperitoneally 6 hrs post infection and measured on day 4; assay type: functional
In short: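 In a lethal sepsis model, mice (n=15) were challenged with 2 × 10^8 CFU S. aureus Newman. Animal survival was recorded daily through day 8.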

Staphylococcus aureus [16] = assay: In vivo anti-virulence activity against Staphylococcus aureus Newman infected in BALB/c mouse model assessed as reduction in bacterial load in heart at 0.4 mg bid for 3.5 days administered orally 6 hrs post infection by serial dilution method relative to vancomycin; assay type: functional; parameters: scale not given: the % may be the effect or the level left; in short: as §1
[17] = Inhibition of CrtN in methicillin-resistant Staphylococcus aureus NRS100 assessed as reduction in staphyloxanthin levels after 48 hrs by spectrophotometric method-based pigment inhibition assay
[18] = Half life in Sprague-Dawley rat at 10 mg/kg, po administered as single dose by LC-MS/MS analysis; assay type: ADME, organism-based; details: in vivo
[19] = AUC (0 to infinity) in Sprague-Dawley rat at 10 mg/kg, po administered as single dose by LC-MS/MS analysis; assay type: ADME, organism-based; parameters: dose 10 mg/kg, route oral, time infinity; details: in vivo
Rattus norvegicus = assay: Toxicity in Sprague-Dawley rat at 60 to 1000 mg/kg, po administered as single dose assessed as poisoning symptoms measured immediately post administration; assay type: organism-based; details: in vivo
In short: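 Acute toxicity study: 30 rats randomly split into three groups and given a single oral dose (60, 250 or 1000 mg/kg) on day 1. Animals were watched for poisoning symptoms and mortality immediately after dosing and over a 2-week post-treatment period. Behaviour, water/food consumption and body weight were also tracked.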

[20] = Half life in Sprague-Dawley rat at 5 mg/kg, iv administered as single dose by LC-MS/MS analysis; assay type: ADME, organism-based; details: in vivo
[21] = AUC (0 to infinity) in mouse at 2 mg/kg, iv administered as single dose by LC-MS/MS analysis; assay type: ADME, organism-based; parameters: dose 2 mg/kg, time infinity, route intravenous; details: in vivo
[22] = Tmax in mouse at 10 mg/kg, po administered as single dose by LC-MS/MS analysis; assay type: ADME, organism-based; details: in vivo

Sequence of Cytochrome P450 2C19 (P33261 whole entry): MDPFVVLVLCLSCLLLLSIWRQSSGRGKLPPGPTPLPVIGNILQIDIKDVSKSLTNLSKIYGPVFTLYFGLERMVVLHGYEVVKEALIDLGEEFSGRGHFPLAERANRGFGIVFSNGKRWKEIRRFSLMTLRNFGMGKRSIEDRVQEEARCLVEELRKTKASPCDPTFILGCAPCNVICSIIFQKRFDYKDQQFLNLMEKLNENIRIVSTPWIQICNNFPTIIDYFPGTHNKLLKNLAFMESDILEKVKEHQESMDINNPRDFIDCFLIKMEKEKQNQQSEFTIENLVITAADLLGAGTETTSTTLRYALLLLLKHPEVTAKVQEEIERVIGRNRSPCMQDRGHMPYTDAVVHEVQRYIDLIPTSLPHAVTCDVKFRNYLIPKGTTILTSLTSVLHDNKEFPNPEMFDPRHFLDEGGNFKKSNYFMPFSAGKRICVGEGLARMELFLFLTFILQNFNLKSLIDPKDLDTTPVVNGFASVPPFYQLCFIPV
Sequence of Cytochrome P450 3A4 (P08684 whole entry): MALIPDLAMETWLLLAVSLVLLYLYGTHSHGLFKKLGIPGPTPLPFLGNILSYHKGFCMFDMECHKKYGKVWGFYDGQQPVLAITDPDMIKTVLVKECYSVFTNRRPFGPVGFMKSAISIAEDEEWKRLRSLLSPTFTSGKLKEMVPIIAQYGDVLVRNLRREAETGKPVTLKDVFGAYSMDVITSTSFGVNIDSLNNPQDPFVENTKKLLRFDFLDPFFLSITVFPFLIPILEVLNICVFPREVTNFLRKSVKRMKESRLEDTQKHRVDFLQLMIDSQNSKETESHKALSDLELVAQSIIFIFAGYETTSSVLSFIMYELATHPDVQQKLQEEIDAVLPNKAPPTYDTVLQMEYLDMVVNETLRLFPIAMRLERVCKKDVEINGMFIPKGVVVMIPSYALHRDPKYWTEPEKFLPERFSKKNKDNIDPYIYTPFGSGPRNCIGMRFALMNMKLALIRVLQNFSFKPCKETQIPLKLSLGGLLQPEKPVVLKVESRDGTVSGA

## CN(C/C=C/c1ccc(-c2ccccc2)cc1)Cc1coc2ccccc12.Cl
Staphylococcus aureus [1]
  Activity: 90%
[2]
  AUC(0-inf): 2860 ng·h/mL
[3]
  half-life: 3.35 h
Staphylococcus aureus [4]
  Activity: Active
[5]
  Tmax: 4.8 min
[6]
  Survival: 2.3%
[7]
  bioavailability: 16.3%
[8]
  IC50: 5.6 nM
Cytochrome P450 3A4
  IC50: > 10000 nM
Staphylococcus aureus [9]
  Activity: >71.8%
[10]
  clearance: 30.7 mL/min/kg
Cytochrome P450 2C19
  IC50: > 10000 nM
[11]
  bioavailability: 83.8%
[12]
  half-life: 7.61 h
Staphylococcus aureus [13]
  Activity: Active
Staphylococcus aureus [14]
  Activity: >81.4%
Staphylococcus aureus [15]
  Survival: 80%
Staphylococcus aureus [16]
  Activity: >55.3%
[17]
  IC50: 1.2 nM
[18]
  half-life: 1.29 h
[19]
  AUC(0-inf): 930 ng·h/mL
Rattus norvegicus
  Activity: Non-Toxic
[20]
  half-life: 2.46 h
[21]
  AUC(0-inf): 1090 ng·h/mL
[22]
  Tmax: 2 h
